As a reminder, the IC50 is the point on the concentration scale where inhibition reaches its midpoint. For orientation: ED50 means the midpoint of the dose-response relation. A higher ED50 goes with a need for a large dose.

Test [1] has as its target T1, Glutamate receptor ionotropic, NMDA 2B (Rattus norvegicus, UniProt Q00960). Put plainly: Antagonist activity at NR2B NMDA receptor in Wistar rat neocortical cells assessed as inhibition of NMDA-evoked elevation of intracellular calcium concentration. Format: functional, cell-based. The essentials: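 Rat primary neocortical cultures (trypsinised cortex, poly-D-lysine coated wells, glial proliferation stopped with […], serum-free N2 medium) used after 3-10 days in vitro. Compound added (<0.1% DMSO), 5 min baseline, then 40 µM NMDA and 5 min fluorescence recording.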
Background: Calcium assays in cells follow changes in intracellular calcium, usually with a dye or a luminescent sensor.

The target of test [2] is T1, Glutamate receptor ionotropic, NMDA 2B. Nature of the test: Displacement of [3H]Ro 25,6981 from NR2B NMDA receptor in rat forebrain. A digest of the protocol: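 Rat forebrain membranes were washed and suspended in 5 mM TRIS-HCl, pH 7.4, at 1 mg protein/mL. They were incubated 2 h at room temperature with 4 nM [3H]Ro-25,6981 and at least seven compound concentrations. Nonspecific binding was defined with 10 µM Ro-25,6981. Bound and free ligand were separated by GF/B filtration, and filters were counted by liquid scintillation. Results were expressed as % inhibition of specific binding.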
(In general: Displacement assays read how much labelled ligand stays bound in the presence of the test substance.)

The test system of test [3] is Mus musculus. Put plainly: Inhibition of formalin induced nociception in ip dosed NMRI mouse by measuring pain-related licking behavior in late phase. Format: functional. The essentials: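 Mouse formalin test: 20 µL 1% formalin in 0.9% saline injected s.c. into the dorsal right hindpaw. Compound given i.p. Pain-related licking scored at the peak of the second (persistent, 10-60 min) phase. ED50 reported.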

Test [4] concerns Mus musculus. Nature of the test: Inhibition of formalin induced nociception in orally dosed NMRI mouse by measuring pain-related licking behavior in late phase. To be noted: po. Format: functional. The essentials:
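Mice fasted 14-16 h with free 20% glucose. Compound or vehicle (5% Tween 80) given orally 15 min before s.c. injection of 20 µL 1% formalin in 0.9% saline into the dorsal right hindpaw. Licking measured at the peak of the second phase (10-60 min). ED50 reported.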

T1 sequence (Q00960 whole entry): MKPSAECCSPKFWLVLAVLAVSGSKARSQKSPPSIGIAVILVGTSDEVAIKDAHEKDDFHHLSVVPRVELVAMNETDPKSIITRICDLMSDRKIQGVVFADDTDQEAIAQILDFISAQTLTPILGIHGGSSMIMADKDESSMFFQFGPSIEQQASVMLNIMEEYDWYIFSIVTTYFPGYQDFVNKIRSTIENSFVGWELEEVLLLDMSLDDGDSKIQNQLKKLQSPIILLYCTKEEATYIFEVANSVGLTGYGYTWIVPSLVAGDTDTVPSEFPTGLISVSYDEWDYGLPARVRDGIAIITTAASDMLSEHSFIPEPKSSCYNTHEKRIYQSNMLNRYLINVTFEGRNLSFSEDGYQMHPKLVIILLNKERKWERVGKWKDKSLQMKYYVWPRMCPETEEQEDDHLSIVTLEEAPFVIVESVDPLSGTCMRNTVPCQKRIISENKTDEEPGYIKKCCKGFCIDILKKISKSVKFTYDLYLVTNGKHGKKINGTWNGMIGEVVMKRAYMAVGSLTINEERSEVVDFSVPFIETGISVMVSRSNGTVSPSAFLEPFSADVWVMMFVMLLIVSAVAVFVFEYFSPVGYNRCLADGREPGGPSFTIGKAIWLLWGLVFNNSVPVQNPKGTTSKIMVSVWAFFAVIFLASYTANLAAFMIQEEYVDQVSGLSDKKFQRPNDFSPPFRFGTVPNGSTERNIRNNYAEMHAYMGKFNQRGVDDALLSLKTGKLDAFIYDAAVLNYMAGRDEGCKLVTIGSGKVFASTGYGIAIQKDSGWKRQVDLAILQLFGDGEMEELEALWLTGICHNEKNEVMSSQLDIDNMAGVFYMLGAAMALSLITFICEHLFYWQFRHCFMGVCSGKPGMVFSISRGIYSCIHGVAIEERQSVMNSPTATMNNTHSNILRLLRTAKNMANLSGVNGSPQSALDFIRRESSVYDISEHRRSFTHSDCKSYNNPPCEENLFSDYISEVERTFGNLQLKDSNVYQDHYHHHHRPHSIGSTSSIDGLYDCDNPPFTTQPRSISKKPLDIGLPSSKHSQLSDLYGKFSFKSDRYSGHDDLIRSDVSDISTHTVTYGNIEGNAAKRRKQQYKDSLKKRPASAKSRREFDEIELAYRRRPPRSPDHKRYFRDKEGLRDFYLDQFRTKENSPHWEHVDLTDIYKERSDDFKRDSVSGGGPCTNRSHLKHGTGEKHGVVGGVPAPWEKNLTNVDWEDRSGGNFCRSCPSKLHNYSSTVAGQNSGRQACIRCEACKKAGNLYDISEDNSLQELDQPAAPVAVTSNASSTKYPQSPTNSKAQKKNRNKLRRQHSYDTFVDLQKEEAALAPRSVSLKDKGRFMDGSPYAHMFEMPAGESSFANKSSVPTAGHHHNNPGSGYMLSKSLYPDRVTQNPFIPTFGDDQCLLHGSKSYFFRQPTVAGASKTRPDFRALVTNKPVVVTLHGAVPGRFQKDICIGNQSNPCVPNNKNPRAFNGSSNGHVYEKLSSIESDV

As to `O=C(c1cc2cccc(O)c2[nH]1)N1CCC(Cc2ccccc2)CC1`, the IC50 stood at 0.165 µM in test [1] and 0.38 µM in test [2]. In the same order, the values of `O=C(c1cc2cc(O)cc(O)c2[nH]1)N1CCC(Cc2ccccc2)CC1` are 0.031 µM and 0.106 µM. The matching figures for `O=C(c1cc2c(O)cccc2[nH]1)N1CCC(Cc2ccccc2)CC1`: 0.016 µM and 0.018 µM.

On to `O=C(c1cc2cc(O)ccc2[nH]1)N1CCC(Cc2ccccc2)CC1`, for which the IC50 in test [1] came out at 0.025 µM; in test [2], 0.031 µM. `O=C(c1cc2c(O)cc(O)cc2[nH]1)N1CCC(Cc2ccccc2)CC1`: the IC50 in test [1] was determined as 0.0065 µM; in test [2], 0.006 µM. For the compound `COc1ccc(CC2CCCCN2C(=O)c2cc3ccc(O)cc3[nH]2)cc1` (configuration not stated), the IC50 in test [1] is over 8 µM.

Take `O=C(c1nc2cc3[nH]c(=O)oc3cc2[nH]1)N1CCC(Cc2ccccc2)CC1`: in test [1], the IC50 came to 0.193 µM. `Cc1ccc(OC2CCN(C(=O)c3nc4cc(O)ccc4[nH]3)CC2)cc1`: the IC50 came out at 0.0011 µM in test [1] and 0.003 µM in test [2]. In the same order, the values of `O=C(c1cc2c(ccc3[nH]ncc32)[nH]1)N1CCC(Cc2ccccc2)CC1` are 0.02 µM and 0.005 µM. The matching figures for `N=C(c1cc2ccc(O)cc2[nH]1)N1CCC(Cc2ccccc2)CC1`: 0.0085 µM and 0.01 µM.

In test [2], `CS(=O)(=O)Nc1cccc2[nH]c(C(=O)N3CCC(Cc4ccccc4)CC3)cc12` registered an IC50 of 0.215 µM.

`O=C(c1nc2cc(O)ccc2[nH]1)N1CCC(Oc2ccc(F)cc2)CC1`: the IC50 stood at 0.0029 µM in test [1] and 0.006 µM in test [2]. As for `Oc1ccc2cc(CN3CCC(Cc4ccccc4)CC3)[nH]c2c1`, the IC50 in test [1] turned out to be 1.16 µM. The same measure, in the same setting: the same measure for `O=S(=O)(c1cc2ccc(O)cc2[nH]1)N1CCC(Cc2ccccc2)CC1`: over 8 µM.

Take `O=C(c1cc2ccc(O)cc2o1)N1CCC(Cc2ccccc2)CC1`: the IC50 in test [2] is over 10 µM. `Nc1ccc2cc(C(=O)N3CCC(Cc4ccccc4)CC3)[nH]c2c1`: the IC50 in test [1] was found to be 0.627 µM.

Turning to `O=C(c1ccccc1)C1CCN(C(=O)c2cc3ccc(O)cc3[nH]2)CC1`, in test [1], the IC50 was determined as 0.744 µM. Turning to `O=C(c1cc2ccc(O)cc2[nH]1)N1CCC(C(O)c2ccccc2)CC1` (configuration not stated), the values for the IC50 in test [1] and in test [2] were 0.111 µM and 0.06 µM, respectively. In the same order, the values of `CS(=O)(=O)Nc1ccc2cc(C(=O)N3CCC(Cc4ccccc4)CC3)[nH]c2c1` are 0.03 µM and 0.009 µM. In the same order, the values of `CS(=O)(=O)Nc1ccc2[nH]c(C(=O)N3CCC(Cc4ccccc4)CC3)cc2c1` are 0.631 µM and 1.54 µM. `COc1ccccc1CC1CCN(C(=O)c2cc3ccc(O)cc3[nH]2)CC1`: in test [1], the IC50 worked out at 0.249 µM. Take `O=C(c1cc2cc(O)ccc2o1)N1CCC(Cc2ccccc2)CC1`: the results for the IC50 in test [1] and in test [2] were 1.9 µM and over 10 µM, respectively. The matching figures for `Cc1cccc(CC2CCN(C(=O)c3nc4cc(O)ccc4[nH]3)CC2)c1`: 0.0024 µM and 0.005 µM. In the same order, the values of `COc1cccc(CC2CCN(C(=O)c3nc4cc(O)ccc4[nH]3)CC2)c1` are 0.0025 µM and 0.003 µM. Turning to `O=C(c1cc2ccc(O)cc2[nH]1)N1CCC(Cc2cccc(F)c2)CC1`, the results for the IC50 in test [1] and in test [2] were 0.038 µM and 0.031 µM, respectively. As for `C[C@@H](CN1CCC(Cc2ccccc2)CC1)[C@@H](O)c1ccc(O)cc1`, the IC50 in test [1] came out at 0.159 µM. The ED50 in test [3] amounted to 5.1 mg/kg. Compound `O=C(c1cc2ccc(O)cc2[nH]1)N1CCC(Cc2ccccc2)CC1` returned an ED50 in test [4] of 1.7 mg/kg. As to `O=C(c1cc2ccc(O)cc2[nH]1)N1CCC(c2ccccc2)CC1`, in test [1], the IC50 was over 8 µM. Turning to `O=C(c1cc2ccc(O)cc2[nH]1)N1CCC(CCc2ccccc2)CC1`, the results for the IC50 in test [1] and in test [2] were 0.875 µM and 0.359 µM, respectively. With `Cn1c(C(=O)N2CCC(Cc3ccccc3)CC2)cc2ccc(O)cc21`, in test [1], the IC50 was determined as 5.77 µM. Consider `O=C(c1cc2c(NCc3ccccc3)cccc2[nH]1)N1CCC(Cc2ccccc2)CC1`, for which the IC50 in test [1] turned out to be 0.047 µM; in test [2], 0.191 µM.

Regarding `O=C(c1cc2ccc(O)cc2[nH]1)N1CCC(Cc2ccc(F)cc2)CC1`, the half-inhibitory concentration (IC50) in test [1] was 0.09 µM; in test [2], 0.012 µM. In the same order, the values of `Nc1cccc2[nH]c(C(=O)N3CCC(Cc4ccccc4)CC3)cc12` are 0.0043 µM and 0.012 µM.

In test [2], `O=C(c1cc2cc3[nH]c(=O)oc3cc2[nH]1)N1CCC(Cc2ccccc2)CC1` showed an IC50 of 0.023 µM.

With `Nc1ccc2[nH]c(C(=O)N3CCC(Cc4ccccc4)CC3)nc2c1`, the IC50 is 0.04 µM in test [1] and 0.143 µM in test [2].

With `O=C(c1cc2cc(O)ccc2s1)N1CCC(Cc2ccccc2)CC1`, the IC50 in test [1] was 5.61 µM; in test [2], over 10 µM. On to `Cc1ccc(CC2CCN(C(=O)c3cc4ccc(O)cc4[nH]3)CC2)cc1`, for which the IC50 in test [1] was 0.208 µM; in test [2], 0.028 µM. `COc1ccc(CC2CCN(C(=O)c3cc4ccc(O)cc4[nH]3)CC2)cc1`: the IC50 came to 0.08 µM in test [1] and 0.017 µM in test [2].

Turning to `O=C(c1cc2c(ccc3[nH]cnc32)[nH]1)N1CCC(Cc2ccccc2)CC1`, the IC50 in test [1] stood at 0.05 µM; in test [2], 0.006 µM. The matching figures for `O=C(c1nc2cc(O)ccc2[nH]1)N1CCC(Oc2ccc(Cl)cc2)CC1`: 0.0017 µM and 0.014 µM.

Regarding `O=C(c1nc2c(O)ccc(O)c2[nH]1)N1CCC(Cc2ccccc2)CC1`, the IC50 turned out to be 0.003 µM in test [1] and 0.01 µM in test [2]. Take `Nc1ccc2[nH]c(C(=O)N3CCC(Cc4ccccc4)CC3)cc2c1`: in test [1], the IC50 is 0.596 µM. For `O=C(c1cc2c(ccc3cn[nH]c32)[nH]1)N1CCC(Cc2ccccc2)CC1`, the IC50 in test [1] is 0.058 µM; in test [2], 0.064 µM.

Regarding `O=C(c1nc2ccc(O)cc2s1)N1CCC(Cc2ccccc2)CC1`, the IC50 in test [1] was 2.6 µM. On to `O=C(c1cc2ccc(O)cc2[nH]1)N1CCC(OCc2ccccc2)CC1`, for which the values for the IC50 in test [1] and in test [2] were 0.016 µM and 0.047 µM, respectively. The matching figures for `CS(=O)(=O)Nc1ccc2[nH]c(C(=O)N3CCC(Cc4ccccc4)CC3)nc2c1`: 0.0013 µM and 0.003 µM. As to `O=C(c1cc2ccc(O)cc2[nH]1)N1CCC(Oc2ccccc2)CC1`, the IC50 came to 0.107 µM in test [1] and 0.089 µM in test [2].

As for `CS(=O)(=O)Nc1ccc2nc(CN3CCC(Cc4ccccc4)CC3)[nH]c2c1`, the IC50 in test [1] was 0.0086 µM. `O=c1[nH]c2ccc([S+]([O-])CCN3CCC(Cc4ccc(F)cc4)CC3)cc2o1` (configuration not stated) [BESONPRODIL] returned an ED50 in test [4] of 2.4 mg/kg. On the same count and under the same terms, to `C[C@@H]([C@@H](O)c1ccc(O)cc1)N1CCC(O)(c2ccccc2)CC1` [TRAXOPRODIL] belongs over 20 mg/kg.

For the origin of these results see ChEMBL document CHEMBL1142862, “Selective NR1/2B N-methyl-D-aspartate receptor antagonists among indole-2-carboxamides and benzimidazole-2-carboxamides” (J Med Chem, 2007).
